Compounds with a hit are over-represented: about 2.3% of the library has one in this group of screens.
OXTR ag: human OXTR agonism | P30559 | CHO-OTR cells, Fluo-8 calcium fluorescence; normalized: DMSO 0%, oxytocin 100% | activation, % at 3 µM | hit rate 0.32% among 320,000;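 active means activation above the mean of all tested compounds plus 3 SD, cutoff set per screening run, cut at about 20% in these data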;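 further: peak over basal fluorescence ratio from a 100 s FLIPR kinetic read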
Target sequence (P30559 whole entry, looked up): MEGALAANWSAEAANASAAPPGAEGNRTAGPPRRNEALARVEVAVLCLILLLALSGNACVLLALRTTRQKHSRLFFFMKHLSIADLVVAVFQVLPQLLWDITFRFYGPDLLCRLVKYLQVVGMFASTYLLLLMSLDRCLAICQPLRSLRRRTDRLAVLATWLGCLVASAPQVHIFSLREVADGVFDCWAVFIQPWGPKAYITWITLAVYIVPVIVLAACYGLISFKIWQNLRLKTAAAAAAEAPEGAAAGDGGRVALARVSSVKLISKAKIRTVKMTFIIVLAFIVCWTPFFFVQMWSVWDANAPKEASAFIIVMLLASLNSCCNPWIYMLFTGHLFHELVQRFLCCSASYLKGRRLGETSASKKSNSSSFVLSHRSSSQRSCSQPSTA
OXTR potentiate: human OXTR potentiation. P30559. CHO-OTR cells, Fluo-8 calcium fluorescence, potentiator mode; 0% = oxytocin EC15, 100% = EC100. activation, % at 3 µM. hit rate 0.061% among 320,000. AID 2445;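 active means activation above that plate's cutoff, the mean activation of tested compounds plus 3 SD, cut at about 6.6% in these data, passing the limit was not always enough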;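 further: 100% uses oxytocin at 75 nM as the full agonist control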
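Material: CHO-OTR cells, human receptor; compound dosing: single dose, 3.0 µM nominal final compound concentration; schedule: 6 min compound pre-incubation at room temperature, 100 s kinetic read; measured by: kinetic Fluo-8 calcium fluorescence; read-out basis: % activation vs EC15 and EC100 oxytocin; controls: EC15 oxytocin alone as 0%, 75 nM oxytocin as 100%; replicates: singlicate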
TAAR1 antagonist: antagonists of human TAAR1; Q96RJ0; CHO RD-HGA16 TAAR1, Fluo-8 calcium fluorescence, antagonist; inhibition, % at 3 µM; hit rate 1.5% among 360,000;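 active means inhibition above a per-plate cutoff, the mean inhibition of test compounds on that plate plus 3 SD, cut at about 49% in these data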;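 further: 0% = DMSO plus EC80 beta-PEA response and 100% = DMSO alone without agonist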
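Assay system: CHO-derived RD-HGA16 cells stably expressing human TAAR1 plus Gα16. Timing: 140 s kinetic read after compound, 140 s after agonist. Technique: kinetic Fluo-8 calcium fluorescence measurement. Measure: % inhibition of agonist calcium response.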
V1aR counter: V1a receptor agonism, counter-screen for OXTR agonists; CHO-V1R cells, Fluo-8 calcium fluorescence, agonist mode; 0% DMSO, 100% 3 nM vasopressin; hit rate 0.25% among 320,000; activation, % at 3 µM; P37288;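 active means activation above the mean activation of all tested compounds plus 3 SD, per screening run, cut at about 20% in these data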;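 further: signal is peak over basal fluorescence ratio across a 100 second FLIPR read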
TAAR1 agonist: human TAAR1 agonism; Q96RJ0; CHO RD-HGA16 TAAR1, Fluo-8 calcium fluorescence; vehicle wells 0%, saturating PEA agonist 100%; activation, % at 3 µM; hit rate 0.99% among 360,000; AID 624467;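 active means activation above the mean activation of all test compounds in the run plus 3 SD, cut at about 38% in these data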
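System: CHO-derived RD-HGA16 cells with stable Gα16 and human TAAR1. Times: 17-24 h plating, Fluo-8 75 min 37 °C, 30 min RT. Measured by: calcium-sensitive Fluo-8 signal, excitation 470-495, emission 515-575 nm. Read-out basis: % activation relative to PEA EC100 response. Control set: DMSO and PEA EC100. Repeats: no replicates (n 1).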
* marks the source's active call; other numbers are inactive results.

CC(C)C[C@H](NC(=O)c1[nH]cnc1C(=O)Nc1ccc(CNC(=O)OC(C)(C)C)cc1)C(=O)OCc1ccccc1 was read as OXTR ag 1, OXTR potentiate -9, TAAR1 antagonist 53*, V1aR counter 1 and TAAR1 agonist 16.
`COc1ccc(-c2ccc(CN3C(C(C)C)C(=O)N(Cc4cn(CCC5OCCCO5)nn4)CCS3(=O)=O)cc2)cc1OC` (stereo not drawn) gave TAAR1 antagonist -17 and TAAR1 agonist 7.
Screening CCCNS(=O)(=O)c1ccc(CCC(=O)Nc2cc(Cl)ccc2Oc2ccccc2)cc1 returned TAAR1 antagonist 69* and TAAR1 agonist 9.
`Cc1cc(C)c(OCC(=O)Nc2nc3ccccc3[nH]2)c(C)c1` gave OXTR ag 2, OXTR potentiate -8, TAAR1 antagonist 49*, V1aR counter 4 and TAAR1 agonist 42*.
Screening COc1ccc(N(Cc2cc3ccccc3[nH]c2=O)S(=O)(=O)c2ccccc2)cc1 returned OXTR ag -2, OXTR potentiate -22, TAAR1 antagonist 33, V1aR counter 0 and TAAR1 agonist 3.
For CC(C)c1ccc(N=c2c([N+](=O)[O-])nn(-c3ccc4c(c3)OCCO4)n2O)cc1 the results were OXTR ag 3, OXTR potentiate -7, TAAR1 antagonist 64*, V1aR counter 2 and TAAR1 agonist 17.
`CC(C)C[C@H](NC(=O)c1[nH]cnc1C(=O)Nc1ccc(CNC(=O)OC(C)(C)C)cc1)C(=O)OC(C)(C)C` gave OXTR ag 1, OXTR potentiate -10, TAAR1 antagonist 27, V1aR counter 0 and TAAR1 agonist 5.
For COCCN(C(=O)CSc1nc2ccccc2c(=O)n1CCOC)c1c(N)n(Cc2ccccc2)c(=O)[nH]c1=O the results were OXTR ag 0, OXTR potentiate 6, TAAR1 antagonist 16, V1aR counter 6 and TAAR1 agonist 1.
`Fc1ccc2nc(C3CCN(Cc4nc(CC5CC5)no4)CC3)[nH]c2c1` gave OXTR ag 0, OXTR potentiate -10, TAAR1 antagonist -8, V1aR counter 0 and TAAR1 agonist -1.
COc1ccc(NC(=O)c2ccc(CN3CCN(c4ccccc4)CC3)cc2)cc1 was read as OXTR ag 13, OXTR potentiate -18, TAAR1 antagonist 22, V1aR counter 10 and TAAR1 agonist 40*.
CCN(CC(=O)Nc1ccc(NC(C)=O)cc1)C(=O)c1cn(-c2ccccc2)nc1-c1cccs1 was read as TAAR1 antagonist 64* and TAAR1 agonist 13.
`COc1ccc(N2CCN(c3ncnc4c3[nH]c3ccccc34)CC2)cc1` gave OXTR ag 14, OXTR potentiate -29, TAAR1 antagonist 67*, V1aR counter 10 and TAAR1 agonist 15.
Nc1cccc(-c2cn(-c3cc4cc(C#CC5(O)CCCCC5)ccc4oc3=O)nn2)c1 was read as OXTR ag 3, OXTR potentiate -7, TAAR1 antagonist 58*, V1aR counter 2 and TAAR1 agonist 30.
S=C(NCCc1ccccc1)N1CCN(C23CC4CC(CC(C4)C2)C3)CC1 was read as OXTR ag 11, OXTR potentiate -6, TAAR1 antagonist 15, V1aR counter 8 and TAAR1 agonist 37*.
`CCCC(=O)Nc1ccc(C(=O)Nc2cc(C(F)(F)F)ccc2Cl)cc1` gave OXTR ag 16, OXTR potentiate -22, TAAR1 antagonist 19, V1aR counter 15 and TAAR1 agonist 42*.
`CCN=C1NC(c2cccc(F)c2)C(C(=O)OC)=C(C)N1Cc1ccccc1C(F)(F)F` (stereo not drawn) gave TAAR1 antagonist -2 and TAAR1 agonist 8.
`Cc1ccc(NC(=O)c2ccc(S(=O)(=O)N3CCOCC3)cc2)cc1` gave OXTR ag 1, OXTR potentiate -11, TAAR1 antagonist 5, V1aR counter 1 and TAAR1 agonist -3.
For CC(C)Cc1ccc(C(C)NC(=O)Cc2ccc(S(=O)(=O)N3CCOCC3)s2)cc1 (stereo not drawn) the results were OXTR ag 15, OXTR potentiate -8, TAAR1 antagonist 45, V1aR counter 15 and TAAR1 agonist 38*.
`Cc1ccc2nc(SCC(=O)c3ccc(O)cc3O)[nH]c2c1` gave OXTR ag 2, OXTR potentiate -2, TAAR1 antagonist -30, V1aR counter -1 and TAAR1 agonist 41*.
`CCOC(=O)C(NCc1ccc(OC)cc1)(NC(C)=O)C(F)(F)F` (stereo not drawn) gave OXTR ag 0, OXTR potentiate -9, TAAR1 antagonist 18, V1aR counter 0 and TAAR1 agonist -1.
`CC1CCCC(NC(=O)CCN2C(=O)COc3ccccc32)C1C` (stereo not drawn) gave TAAR1 antagonist -23 and TAAR1 agonist 0.
NC(=O)C1Cc2ccccc2CN1C(=O)c1cc(C2CC2)nn1-c1ccccc1 (stereo not drawn) was read as OXTR ag 4, OXTR potentiate -8, TAAR1 antagonist 4, V1aR counter 2 and TAAR1 agonist 19.
COc1cc(OC)c(N(C)S(=O)(=O)c2cccc(C(=O)OCC(=O)NCc3ccco3)c2)cc1Cl was read as OXTR ag 1, OXTR potentiate -9, TAAR1 antagonist 51*, V1aR counter 1 and TAAR1 agonist 20.
For O=[N+]([O-])c1ccc(CN2CCC(Cc3ccccc3)CC2)cc1 the results were TAAR1 antagonist 0 and TAAR1 agonist -2.
COc1cccc(N=Nc2ccc3cccnc3c2O)c1 was read as OXTR ag 5, OXTR potentiate -8, TAAR1 antagonist 74*, V1aR counter 2 and TAAR1 agonist 37.
Screening O=c1cc(CN2CCN(S(=O)(=O)c3cccc(Cl)c3)CC2)c2ccc(O)cc2o1 returned OXTR ag 4, OXTR potentiate -8, TAAR1 antagonist 44, V1aR counter 3 and TAAR1 agonist 9.
`CCOC1=C2CN(S(=O)(=O)c3ccc(C)cc3)C(c3ccc(CC)cc3)CC2n2c(=O)n(-c3ccccc3)c(=O)n2C1` (stereo not drawn) gave TAAR1 antagonist -21 and TAAR1 agonist 0.
Cc1ccccc1C(=O)NNC(=S)NC(=O)COc1ccccc1 was read as OXTR ag 0, OXTR potentiate 4, TAAR1 antagonist -21, V1aR counter 0 and TAAR1 agonist 1.
Screening O=C(NCCc1cccs1)C1CC(c2cccc([N+](=O)[O-])c2)=NO1 (stereo not drawn) returned OXTR ag 1, OXTR potentiate -8, TAAR1 antagonist 49*, V1aR counter 1 and TAAR1 agonist 32.
O=C(NCc1ccccc1OC(F)(F)F)C1CCC(=O)N(CCCN2CCOCC2)C1 (stereo not drawn) was read as TAAR1 antagonist 10 and TAAR1 agonist 0.
For COc1cccc(/C=C2\SC(=S)N(CCCC(=O)N(CCO)c3ccccc3)C2=O)c1 the results were OXTR ag 2, OXTR potentiate -16, TAAR1 antagonist 49*, V1aR counter 6 and TAAR1 agonist 4.

Bioassay records deposited in PubChem by The Scripps Research Institute Molecular Screening Center.
